From article PMC10764114 (ACS Omega, 2023)
Like-named read-outs stand apart in the source and are kept apart here.

Legend:
[1] = tested on: human embryonic kidney HEK293 cell line; experiment: MTT assay, cytotoxicity against normal HEK293 cells; format: cell-based
Outline: (§1)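 Cells grown in DMEM (4.5 g/L glucose, 10% FBS, 1% penicillin/streptomycin) at 37 °C, 5% CO₂. Seeded at 1 × 10³ cells/well and left 24 h to adhere. Test compound added at 10, 40, 80, 100 or 150 μM for 48 h (text also states MTT added 24 h post-dosing). MTT in PBS added for 3 h, formazan dissolved in DMSO for 30 min, OD read at 550 nm, % viability calculated from absorbance.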

[2] = tested on: U87-malignant glioma (ATCC-HTB-14); experiment: MTT assay, cytotoxicity against U87-malignant glioma cells; format: cell-based, human; conditions: for IC50: read-out: IC50 (μM ± SEM U87); for viability at 10 µM / viability at 40 µM / viability at 80 µM / viability at 100 µM / viability at 150 µM: read-out: % cell viability U87
Outline: as §1

[3] = MTT assay, cytotoxicity against normal HEK293 cells; format: cell-based, human; conditions: human, HEK293 cells
Outline: as §1

[4] = MTT assay, U87 malignant glioma cells, ± SEM

## 2-(4-Isobutyl phenyl)-N′-(4-(2-(2-(4-isopropylbenzylidene)hydrazinyl)-2-oxoethoxy)benzylidene)propanehydrazide [5s]
[1]; concentration 10 (μM)
  % cell viability HEK293: 58.72%
[1]; concentration 40 (μM)
  % cell viability HEK293: 58.38%
[1]; concentration 80 (μM)
  % cell viability HEK293: 51.45%
[1]; concentration 100 (μM)
  % cell viability HEK293: 49.00%
[1]; concentration 150 (μM)
  % cell viability HEK293: 39.29%
[2]; concentration 10 (μM)
  % cell viability U87: 145.03%
[2]; concentration 40 (μM)
  % cell viability U87: 93.13%
[2]; concentration 80 (μM)
  % cell viability U87: 92.16%
[2]; concentration 100 (μM)
  % cell viability U87: 78.36%
[2]; concentration 150 (μM)
  % cell viability U87: 69.18%
[2]; [4]
  IC50: 43.73 ± 0.11 µM

## 2-(4-Isobutyl phenyl)-N′-(4-(2-oxo-2-(2-(−3,4,5-trimethoxybenzylidene)hydrazinyl)ethoxy)benzylidene)propanehydrazide [5g]
[1]; concentration 10 (μM)
  % cell viability HEK293: 86.66%
[1]; concentration 40 (μM)
  % cell viability HEK293: 75.46%
[1]; concentration 80 (μM)
  % cell viability HEK293: 62.21%
[1]; concentration 100 (μM)
  % cell viability HEK293: 62.12%
[1]; concentration 150 (μM)
  % cell viability HEK293: 56.11%
[2]; concentration 10 (μM)
  % cell viability U87: 56.40%
[2]; concentration 40 (μM)
  % cell viability U87: 47.40%
[2]; concentration 80 (μM)
  % cell viability U87: 39.45%
[2]; concentration 100 (μM)
  % cell viability U87: 33.32%
[2]; concentration 150 (μM)
  % cell viability U87: 30.90%
[2]; [4]
  IC50: 39.94 ± 0.16 µM

## CC(C)Cc1ccc(C(C)C(=O)NN=Cc2ccc(OCC(=O)NN=Cc3ccc(O)cc3O)cc2)cc1 (stereo not drawn) [5e, N′-(4-(2-(2-(2,4-Dihydroxybenzylidene)hydrazinyl)-2-oxoethoxy)benzylidene)-2-(4-isobutylphenyl)propanehydrazide]
[1]; compared with malignant glioma U87 cells, 10-150 μM
  cytotoxicity in noncancerous cells (HEK293): lower cytotoxicity
[3]
  viability at 48 h, 10 μM: 69.4%
  viability at 48 h, 40 μM: 69.1%
  viability at 48 h, 80 μM: 67.9%
  viability at 48 h, 100 μM: 62.1%
  viability at 48 h, 150 μM: 50.8%
[2]; Homo sapiens, Glioma cell
  viability at 10 µM: 43.4%
  viability at 40 µM: 41%
  viability at 80 µM: 39.9%
  viability at 100 µM: 28.5%
  viability at 150 µM: 27.5%
  IC50: 5.75 ± 0.43 µM

## CC(C)Cc1ccc(C(C)C(=O)NN=Cc2ccc(OCC(=O)NN=Cc3ccc(Cl)cc3Cl)cc2)cc1 (stereo not drawn) [5h, N′-(4-(2-(2-(2,4-Dichlorobenzylidene)hydrazinyl)-2-oxoethoxy)benzylidene)-2-(4-isobutylphenyl)propanehydrazide]
[3]
  viability at 48 h, 10 μM: 84.1%
  viability at 48 h, 40 μM: 79.5%
  viability at 48 h, 80 μM: 69.1%
  viability at 48 h, 100 μM: 68.3%
  viability at 48 h, 150 μM: 67.1%
[2]; Homo sapiens, Glioma cell
  viability at 10 µM: 50.2%
  viability at 40 µM: 50.1%
  viability at 80 µM: 48.8%
  viability at 100 µM: 46%
  viability at 150 µM: 43.6%
  IC50: 120.1 ± 0.13 µM

## CC(C)Cc1ccc(C(C)C(=O)NN=Cc2ccc(OCC(=O)NN=Cc3cc(Br)c(O)c(Br)c3)cc2)cc1 (stereo not drawn) [5i, N′-(4-(2-(2-(3,5-Dibromo-4-hydroxybenzylidene)hydrazinyl)-2-oxoethoxy)benzylidene)-2-(4-isobutylphenyl)propanehydrazide]
[3]
  viability at 48 h, 10 μM: 67.6%
  viability at 48 h, 40 μM: 57.4%
  viability at 48 h, 80 μM: 55.7%
  viability at 48 h, 100 μM: 49.9%
  viability at 48 h, 150 μM: 43.8%
[2]; Homo sapiens, Glioma cell
  viability at 10 µM: 40.3%
  viability at 40 µM: 36.9%
  viability at 80 µM: 31.4%
  viability at 100 µM: 29.9%
  viability at 150 µM: 24.4%
  IC50: 38.32 ± 0.1 µM

## CC(C)Cc1ccc(C(C)C(=O)NN=Cc2ccc(OCC(=O)NN=Cc3ccc(Br)cc3F)cc2)cc1 (stereo not drawn) [5j, N′-(4-(2-(2-(4-Bromo-2-fluorobenzylidene)hydrazinyl)-2-oxoethoxy)benzylidene)-2-(4-isobutylphenyl)propanehydrazide]
[3]
  viability at 48 h, 10 μM: 44.5%
  viability at 48 h, 40 μM: 40.1%
  viability at 48 h, 80 μM: 38.4%
  viability at 48 h, 100 μM: 36.8%
  viability at 48 h, 150 μM: 26.3%
[2]; Homo sapiens, Glioma cell
  viability at 10 µM: 187%
  viability at 40 µM: 128%
  viability at 80 µM: 94.2%
  viability at 100 µM: 93.1%
  viability at 150 µM: 78.6%
  IC50: 43.71 ± 0.07 µM

## COc1ccc(C=NNC(=O)COc2ccc(C=NNC(=O)C(C)c3ccc(CC(C)C)cc3)cc2)cc1OC (stereo not drawn) [5l, N′-(4-(2-(2-(3,4-Dimethoxybenzylidene)hydrazinyl)-2-oxoethoxy)benzylidene)-2-(4-isobutylphenyl)propanehydrazide]
[3]
  viability at 48 h, 10 μM: 30.5%
  viability at 48 h, 40 μM: 28.1%
  viability at 48 h, 80 μM: 25.9%
  viability at 48 h, 100 μM: 24.9%
  viability at 48 h, 150 μM: 24.2%
[2]; Homo sapiens, Glioma cell
  viability at 10 µM: 97%
  viability at 40 µM: 88.4%
  viability at 80 µM: 84.9%
  viability at 100 µM: 84.2%
  viability at 150 µM: 79.7%
  IC50: 72.83 ± 0.06 µM
